Autophagy HCS: modulators of autophagy | actives 0.98% (n = 190,000) | calls only at 10 µM (by protocol) | MEF GFP-LC3 puncta imaging; test concentration mostly 10 µM;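 active = percentage of spot-positive cells more than 3 SD above its plate mean, without a fluorescence outlier flag or 80% toxicity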
Lmaj promast: inhibitors of Leishmania major promastigote growth | Leishmania major promastigotes, resazurin fluorescence viability | inhibition, % at 10 µM | actives 9% (n = 200,000); in the data active = inhibition above about 50%;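 note: promastigotes grown with compound for 44 hours at 28 °C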
MT stabilizer: microtubule stabilization, imaging screen. HeLa tubulin immunostaining HCS, 24 h; share of cells brighter than vehicle mean+2SD. AID 2205. % tubulin-high responders, % at 10 µM. actives 0.83% (n = 200,000);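 active = plate Z-score above 3 for both tubulin-high and condensed-nucleus cell shares, with cell loss under 80%, at 10 µM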;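 note: anti alpha tubulin signal scored within the nucleus-defined area of each cell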
b-catenin transl: beta-catenin nuclear translocation modulation | HeLa beta-catenin nuclear translocation, immunofluorescence imaging | nuclear translocation activity, % at 5 µM | actives 0.3% (n = 190,000) | AID 1665;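 active = nuclear translocation activity above 50% at 5 µM, with a well cell count of 50 or more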;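 note: per-cell ratio of nuclear to cytoplasmic median beta-catenin stain intensity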
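System: HeLa cells, endogenous beta-catenin; compound dosing: 5 µM primary single dose, 0.1% DMSO, 0.02–20 µM confirmation series; incubation: 24 h compound exposure at 37°C, 5% CO2; signal: beta-catenin immunofluorescence imaging with DAPI; evaluation: % activation, nuclear-to-cytoplasmic median beta-catenin signal ratio per cell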
CHOP inh: inhibitors of CHOP induction in ER stress response; CHO-K1 CHOP-promoter luciferase, tunicamycin-induced, 15-18 h; inhibition, % at 10 µM; actives 3.8% (n = 220,000); AID 2732;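 active = compounds that reduced the stress-induced luciferase reporter signal by more than about 70% of percent inhibition, limit read from the data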
Dynein cargo inh: dynein cargo transport inhibition | 3617.4 mouse cells, GR-EGFP nuclear translocation imaging; test concentration mostly 20 µM; stimulated with dexamethasone, 1 µM; hits give low values | z-score, hits read low | actives 0.47% (n = 220,000);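 active = plate z-score of nuclear minus cytoplasmic receptor signal below a set negative limit, without overly bright fluorescence or cell loss, cut at about -3.5 in these data, passing the limit was not always enough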;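 note: z-score of nuclear minus cytoplasmic ring GR-EGFP intensity difference per well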
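Buffer or medium: tet-free, stripped-serum medium; reagent: dexamethasone at 1.0 µM final, 30 min; incubation: 48 h induction, 1 h compound, 30 min dex at 37 °C; measured by: formaldehyde fixation, Hoechst nuclear stain, 10x automated fluorescence imaging; read-out: nuclear-to-cytoplasmic GR-EGFP distribution per well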
Each line names hits and unclear results; the compound was inactive in the other large screens. Only some compounds are listed: those with a hit (about 12% of all), similar ones and a draw of the others.

CCC1=Nc2cc(C(=O)NCCCOC(C)C)ccc2Sc2ccccc21	Autophagy HCS active (no result: b-catenin transl)
CC(=O)C1=C(C)N(Cc2ccccc2)C(=O)N[C@H]1c1ccco1	none (no result: Autophagy HCS, Lmaj promast, MT stabilizer)
O=S(=O)(c1cccs1)N1CN(C2CCCCC2)c2nc3ccccc3nc21	none (no result: Autophagy HCS, Lmaj promast, MT stabilizer)
COc1cccc(/C=N/NC(=O)c2ccc(=O)n(C)c2)c1O	Lmaj promast 81
c1ccc2c(c1)c1ccccc1n1c(-c3ccc4c(c3)OCO4)nnc21	none
CN(Cc1ccccc1)CC(O)COc1ccc(CNCc2cccnc2)cc1 (stereo unspecified)	Lmaj promast 81
CN(C)CCOC(=O)C12CC3CC(CC(C3)C1)C2	none (no result: b-catenin transl)
CNCCOc1ccc(Cl)c(Cl)c1	none
CCN(CC)C(=O)CSc1nc2c(sc(=S)n2CC)c(=O)n1-c1ccccc1	Lmaj promast 59 (no result: b-catenin transl)
COc1cccc(NC(=S)/C(=C(\[O-])c2ccc([N+](=O)[O-])cc2)[n+]2ccccc2)c1	none
CC(C)(C)c1ccc(-c2nc(O)c(CC(=O)O)s2)cc1	none (no result: Autophagy HCS, Lmaj promast, MT stabilizer)
COc1ccc(S(=O)(=O)N2CCCCC2)cc1NC(=S)Nc1ccccc1	Lmaj promast 84.0
Cc1cc(Cl)ccc1OCC(=O)NCCCN1CCOCC1	Lmaj promast 92
CCOC(=O)/C(=N\Nc1ccccc1Cl)N1CCN(c2ccccc2OC)CC1	none
COc1ccccc1N1CCN(CC(O)COc2c(OC)cccc2OC)CC1 (stereo unspecified)	none
COc1cccc(-c2nnc(NC(=O)c3ccc(S(=O)(=O)N4CC(C)OC(C)C4)cc3)o2)c1 (stereo unspecified)	Lmaj promast 99 (no result: b-catenin transl)
Cc1ccc(NC(=O)c2sc3nc(CCl)[nH]c(=O)c3c2C)c(C)c1	Lmaj promast 89
Cc1ccccc1OCCCn1c(=O)sc2ccccc21	none
Cc1ccc(OCCN2CCN(CC(O)Cn3c4ccccc4c4ccccc43)CC2)cc1 (stereo unspecified)	Lmaj promast 77, CHOP inh 96
O=S(=O)(NCc1ccc2c(c1)OCO2)c1cccc(S(=O)(=O)N2CCOCC2)c1	none
CCC(=O)N(CCc1ccc(OC)c(OC)c1)Cc1cc2ccc(C)cc2n2nnnc12	none
O=[N+]([O-])c1ccc(-c2ccc(C=Nc3cccc4ccccc34)o2)cc1	none
CCOc1cc(/C=C/c2cc(C(=O)O)c3ccccc3n2)ccc1O	Lmaj promast 75
COC(=O)N/N=C/c1cn(Cc2ccc(Cl)cc2Cl)c2ccccc12	CHOP inh 80
Cc1ccc2cn[nH]c2c1[N+](=O)[O-]	none
O=C(N/N=C/c1ccc(O)c(O)c1)c1cccc(S(=O)(=O)N2CCCCC2)c1	none
COc1cccc(C(=O)C2CCCN(Cc3ccc(OC)c(Cn4cncn4)c3)C2)c1 (stereo unspecified)	none (no result: Autophagy HCS, Lmaj promast, MT stabilizer)
C/C(CC(=O)NC1CCCCC1)=N\NC(=O)Cc1ccc(-c2ccccc2)cc1	none
Cn1c(=O)c2c(nc(N/N=C/c3ccc(OC(=O)c4ccco4)cc3)n2Cc2ccccc2)n(C)c1=O	Lmaj promast 61
O=C(COc1ccccc1)NC1CCN(Cc2ccccc2)CC1	Lmaj promast 86 (no result: b-catenin transl)
O=C(NC1CCCC1)C(c1ccncc1)N(Cc1ccccc1)C(=O)c1ccc(-c2ccccc2)[nH]1 (stereo unspecified)	Lmaj promast 97
O=C1CC(c2ccco2)Cc2nc(NCC3CCCO3)ncc21 (stereo unspecified)	CHOP inh 82
Cn1nc(C(=O)Nc2cccc(C(F)(F)F)c2)ccc1=O	Lmaj promast 99 (no result: b-catenin transl)
CN1Cc2cccc3c2C(Cc2ccccc2S3)C1 (stereo unspecified)	Lmaj promast 57
CCOC(=O)Cn1c2c(c(=N)c3ccccc31)CCC2	none (no result: b-catenin transl)
Cc1ccc(CNC(=O)CO/N=C/c2ccc(C(C)(C)C)cc2)cc1	CHOP inh 94.7
CC(=O)c1ccc(S(=O)(=O)N2CCCCC2C(=O)O)cc1 (stereo unspecified)	none
NS(=O)(=O)c1ccc(Cl)cc1[N+](=O)[O-]	none (no result: Autophagy HCS, Lmaj promast, MT stabilizer)
Cc1onc(-c2ccccc2)c1C(=O)NCCc1c[nH]c2ccccc12	none
CCCCN(CCCC)C1=Nc2ccccc2N/C1=C(/C#N)C(=O)OCC	CHOP inh 72
Cc1ccccc1-c1nnn(C/C(N)=N/O)n1	none
CCNC(=O)NC(=O)C(C)Sc1ccc2c(c1)OCCO2 (stereo unspecified)	none
CCc1cc2c(cc3c(=O)n(CC(=O)NCCCN(CC)CC)nc(CC)n32)s1	Lmaj promast 92
OC1CCN(C(=S)Nc2ccc(Oc3ccccc3)cc2)CC1	none
c1ccc2sc(N3CCOCC3)nc2c1	none
COc1ccc(S(=O)(=O)N2CCCCC2)cc1NC(=S)Nc1cccc(Cl)c1C	none
O=c1c2c3c(sc2n2cnnc2n1-c1ccccc1)N(Cc1ccccc1)CCC3	none
FC(F)(F)c1cc(Sc2ccccc2)nc(-c2ccccn2)n1	CHOP inh 71
Cc1ccc(NC(=O)Cn2cnc3sc(C(=O)NCCN(C)C)c(C)c3c2=O)cc1Cl	Lmaj promast 76.1
Clc1ccc(C[n+]2cc(-c3ccccc3)n3c2CCCCC3)c(Cl)c1	Lmaj promast 100
CCOC(=O)N1CCN(C(=O)Nc2ccc3nc(C)sc3c2)CC1	none
CC(C)=CC1C(C(=O)Nc2ccc(Br)cn2)C1(C)C (stereo unspecified)	CHOP inh 76
O=c1[nH]c(=O)n([C@H]2C[C@H](O)[C@@H](CO)O2)cc1F	Lmaj promast 82 (no result: b-catenin transl, CHOP inh)
COC(=O)/C(=C1/Oc2ccc(C(C)(C)C)cc2S1)C(F)(F)F	none
O=C(CSc1nc2c(cnn2-c2ccc(F)cc2)c(=O)[nH]1)N1N=C(c2cccs2)CC1c1ccc(F)cc1 (stereo unspecified)	Lmaj promast 50.6
CN(C)c1nn(C(=O)Nc2cccc(C(F)(F)F)c2)cc1-c1ccccc1	CHOP inh 90
Cc1ccc(SCC(=O)NCc2cccnc2)cc1	none
COc1ccc(/C=C/C(=O)OCC(=O)Nc2ccc(Cl)c(S(=O)(=O)N(C)C)c2)cc1OC	none
CC12CC(NC(=O)N1c1cccc(C(=O)Nc3ncn[nH]3)c1)c1ccccc1O2 (stereo unspecified)	none
CCn1c(SCC(=O)Nc2nc(-c3ccc(C)cc3)cs2)nnc1-c1ccccc1O	Lmaj promast 100, CHOP inh 86
Cc1noc(C)c1COC(=O)c1ccc(N(C)C)cc1	none
OC(CCN1CCOCC1)(c1ccc(Cl)cc1)C1CCCCC1 (stereo unspecified)	CHOP inh 80
